In ChEMBL document CHEMBL2040727, “Substituted thiazoles VI. Synthesis and antitumor activity of new 2-acetamido- and 2 or 3-propanamido-thiazole analogs” (2012) one finds inhibition of growth data, which are given here for six compounds.

What all share (format): functional
The subject of assay [1] is MOLT-4. Kind of assay: Growth inhibition of human MOLT4 cells at 10 uM after 48 hrs by coulter counter analysis. The note with it: MOLT-4, 48 h, read-out: GI. The procedure, abridged:
(§1)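 Single-dose NCI 60-line panel screen of test compounds. Cells grown in RPMI 1640 with 10% FBS. Compounds dissolved in DMSO, then diluted in phosphate buffer saline (final DMSO below 1%). Wells run in duplicate at 6 × 10⁴ cells/ml. Controls held PBS and DMSO at matching dilutions. Incubation 48 h at 37 °C under humidified 5% CO2. Cells diluted tenfold in saline and counted by Coulter counter. Percent growth inhibition taken from mean-graph of treated-cell growth.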

The subject of assay [2] is SR. Nature of the assay: Growth inhibition of human SR cells at 10 uM after 48 hrs by coulter counter analysis. The following applies: read-out: GI. The procedure, abridged: (§2)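 Single-dose screen in the NCI 60 cell line panel. Cells grown in RPMI 1640 with 10% FBS. Compounds dissolved in DMSO and diluted in phosphate buffered saline, final DMSO under 1%. Duplicate wells seeded from culture at 6 × 10⁴ cells/ml. Incubated 48 h at 37 °C, humidified, 5% CO2. Cells diluted tenfold in saline and Coulter-counted. Percent growth inhibition computed against PBS/DMSO controls.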

For assay [3], the system named is EKVX. Kind of assay: Growth inhibition of human EKVX cells at 10 uM after 48 hrs by coulter counter analysis. The note with it: read-out: GI. In outline: as §1
For assay [4], the system named is HOP-62. Nature of the assay: Growth inhibition of human HOP62 cells at 10 uM after 48 hrs by coulter counter analysis. The note with it: HOP-62, 48 h, read-out: GI. The procedure, abridged:
as §1

The test system of assay [5] is NCI-H226. Nature of the assay: Growth inhibition of human NCI-H226 cells at 10 uM after 48 hrs by coulter counter analysis. The following applies: NCI-H226, 48 h, read-out: GI. The procedure, abridged: as §1
Assay [6] concerns NCI-H23. Nature of the assay: Growth inhibition of human NCI-H23 cells at 10 uM after 48 hrs by coulter counter analysis. The following applies: NCI-H23, 48 h, read-out: GI. In outline:
as §1

The test system of assay [7] is NCI-H322M. Kind of assay: Growth inhibition of human NCI-H322M cells at 10 uM after 48 hrs by coulter counter analysis. The note with it: read-out: GI. The procedure, abridged:
as §1

The test system of assay [8] is NCI-H522. Nature of the assay: Growth inhibition of human NCI-H522 cells at 10 uM after 48 hrs by coulter counter analysis. The note with it: NCI-H522, 48 h, read-out: GI. In outline: as §1
Assay [9] concerns HCT-116. Nature of the assay: Growth inhibition of human HCT116 cells at 10 uM after 48 hrs by coulter counter analysis. The note with it: HCT-116, 48 h, read-out: GI. In outline:
as §1

Assay [10] has as its system KM12. Nature of the assay: Growth inhibition of human KM12 cells at 10 uM after 48 hrs by coulter counter analysis. The note with it: KM12, 48 h, read-out: GI. The procedure, abridged:
as §1

Assay [11] deals with SF-295. Kind of assay: Growth inhibition of human SF295 cells at 10 uM after 48 hrs by coulter counter analysis. The following applies: SF-295, 48 h, read-out: GI. In outline:
as §1

For assay [12], the system named is SNB-75. Kind of assay: Growth inhibition of human SNB75 cells at 10 uM after 48 hrs by coulter counter analysis. The note with it: SNB-75, 48 h, read-out: GI. The procedure, abridged: as §2
The subject of assay [13] is M14. Nature of the assay: Growth inhibition of human M14 cells at 10 uM after 48 hrs by coulter counter analysis. The note with it: M14, 48 h, read-out: GI. The procedure, abridged: as §1
For assay [14], the system named is MDA-MB-435. Nature of the assay: Growth inhibition of human MDA-MB-435 cells at 10 uM after 48 hrs by coulter counter analysis. The note with it: MDA-MB-435, 48 h, read-out: GI. The procedure, abridged: as §1
Assay [15] has as its system SK-MEL-2. Kind of assay: Growth inhibition of human SK-MEL-2 cells at 10 uM after 48 hrs by coulter counter analysis. The following applies: SK-MEL-2, 48 h, read-out: GI. In outline:
as §1

For assay [16], the system named is SK-MEL-5. Nature of the assay: Growth inhibition of human SK-MEL-5 cells at 10 uM after 48 hrs by coulter counter analysis. The note with it: SK-MEL-5, 48 h, read-out: GI. The procedure, abridged:
as §1

Assay [17] has as its system UACC-62. Kind of assay: Growth inhibition of human UACC62 cells at 10 uM after 48 hrs by coulter counter analysis. The note with it: UACC-62, 48 h, read-out: GI. The procedure, abridged:
as §2

The subject of assay [18] is OVCAR-4. Nature of the assay: Growth inhibition of human OVCAR4 cells at 10 uM after 48 hrs by coulter counter analysis. The following applies: OVCAR-4, 48 h, read-out: GI. In outline: as §1
In assay [19] the test system is OVCAR-5. Nature of the assay: Growth inhibition of human OVCAR5 cells at 10 uM after 48 hrs by coulter counter analysis. The following applies: OVCAR-5, 48 h, read-out: GI. In outline: as §1
Assay [20] deals with OVCAR-8. Kind of assay: Growth inhibition of human OVCAR8 cells at 10 uM after 48 hrs by coulter counter analysis. The note with it: OVCAR-8, 48 h, read-out: GI. In outline: as §1
In assay [21] the test system is ACHN. Nature of the assay: Growth inhibition of human ACHN cells at 10 uM after 48 hrs by coulter counter analysis. The note with it: read-out: GI. In outline:
as §1

Assay [22] has as its system MCF7. Nature of the assay: Growth inhibition of human MCF7 cells at 10 uM after 48 hrs by coulter counter analysis. The following applies: MCF7, 48 h, read-out: GI. The procedure, abridged:
as §1

Assay [23] deals with MDA-MB-231. Kind of assay: Growth inhibition of human MDA-MB-231 cells at 10 uM after 48 hrs by coulter counter analysis. The note with it: MDA-MB-231, 48 h, read-out: GI. In outline: as §1
The subject of assay [24] is T47D. Nature of the assay: Growth inhibition of human T47D cells at 10 uM after 48 hrs by coulter counter analysis. The following applies: read-out: GI. In outline: as §2

Turning to `CCOC(=O)c1sc(NC(=O)CCN2CCN(C)CC2)nc1C`, the inhibition of growth at 10 µM in assay [1] is less than 10%; in assay [2], 20.3%; in assay [3], 15.9%; in assay [4], less than 10%; in assay [5], less than 10%; in assay [6], less than 10%. The inhibition of growth at 10 µM is less than 10% in assay [7]; 12.9% in assay [8]; less than 10% in [9]; less than 10% in [10]; less than 10% in assay [11]; less than 10% in assay [12]. The inhibition of growth at 10 µM in assay [13], in assay [14], in assay [15], in assay [16], in assay [17] and in assay [18] was less than 10% throughout. The inhibition of growth at 10 µM in assay [19] is less than 10%; in assay [20], less than 10%; in [21], less than 10%; in [22] it was 16.3%; in [23] it was less than 10%; in assay [24] it was less than 10%.

Take `O=C(CCCl)Nc1nc(-c2ccccc2)cs1`: the inhibition of growth at 10 µM came to 40.7% in assay [1]; 65.4% in [2]; 24.1% in assay [3]; 51.4% in assay [4]; 29.3% in [5]; 34.7% in assay [6]. In addition, the inhibition of growth at 10 µM amounted to 29.2% in assay [7]; 78.3% in [9]; 52.6% in assay [10]; 46.3% in assay [11]; 60.6% in assay [12]; 52.7% in [13]. Moreover, the inhibition of growth at 10 µM stood at 68.2% in assay [14]; 71.2% in assay [15]; 48.9% in [16]; 39% in [17]; 24.8% in assay [18]; 35.7% in assay [19]. In addition, the inhibition of growth at 10 µM is 56.1% in assay [20]; 50.7% in [21]; 75.9% in [22]; 53.5% in [23]; 55.2% in assay [24].

Consider `O=C(CCN1CCN(c2ccccc2)CC1)Nc1nc(-c2ccccc2)cs1`, for which the inhibition of growth at 10 µM came to 37.9% in assay [1]; 19.9% in assay [2]; 24.8% in assay [3]; 24.8% in assay [4]; 26.6% in assay [5]; 31.4% in [6]. Also, the inhibition of growth at 10 µM stood at 13% in assay [7]; 21.3% in assay [8]; 41.7% in assay [9]; 10.7% in assay [10]; 13.6% in assay [11]; 28.6% in assay [12]. The inhibition of growth at 10 µM is less than 10% in [13]; 13.4% in [14]; less than 10% in [15]; 52.5% in assay [16]; 33.2% in assay [17]; 36.2% in assay [18]. The inhibition of growth at 10 µM in assay [19] is 18.8%; in [20], 23.6%; in assay [21], 16.4%; in assay [22], 12.7%; in assay [23] it was less than 10%; in [24] it was 20.4%.

For `CCOC(=O)c1sc(NC(=O)CN(C)C)nc1C`, the inhibition of growth at 10 µM in [1], in assay [2], in [3], in assay [4], in assay [5] and in [6] was less than 10% throughout. The inhibition of growth at 10 µM in assay [7], in [8], in assay [9], in assay [10], in assay [11] and in assay [12] was less than 10% throughout. Also, the inhibition of growth at 10 µM in [13], in assay [14], in assay [15], in [16], in assay [17] and in assay [18] was less than 10% throughout. Also, the inhibition of growth at 10 µM in assay [19], in assay [20], in [21], in assay [22], in assay [23] and in assay [24] was less than 10% each time.

`CCOC(=O)c1sc(NC(=O)CCN2CCOCC2)nc1C`: the inhibition of growth at 10 µM in assay [1], in assay [2], in [3], in assay [4], in assay [5] and in assay [6] was less than 10% in each case. Besides, the inhibition of growth at 10 µM in assay [7], in assay [8], in [9], in assay [10], in assay [11] and in assay [12] was less than 10% in each case. Moreover, the inhibition of growth at 10 µM in assay [13], in assay [14], in [15], in assay [16], in assay [17] and in assay [18] was less than 10% in each case. The inhibition of growth at 10 µM in assay [19], in assay [20], in assay [21], in assay [22], in assay [23] and in assay [24] was less than 10% throughout.

Regarding `Cc1cnc(NC(=O)CCN2CCN(c3ccccc3)CC2)s1`, the inhibition of growth at 10 µM in [1] was less than 10%; in assay [2] it was 14.3%; in assay [3] it was 11.4%; in assay [4], less than 10%; in assay [5], less than 10%; in assay [6] it was less than 10%. Besides, the inhibition of growth at 10 µM in [7], in assay [8], in assay [9], in assay [10], in [11] and in assay [12] was less than 10% in each case. Further, the inhibition of growth at 10 µM in assay [13], in [14], in assay [15], in assay [16], in assay [17] and in assay [18] was less than 10% each time. Further, the inhibition of growth at 10 µM in assay [19], in assay [20], in assay [21], in [22], in assay [23] and in assay [24] was less than 10% each time.
